Experiments:
Hepatitis C virus [1] = experiment: Antiviral activity against HCV 1b con1 in dual-reporter HCV replicon Huh7 cells assessed as inhibition of HCV RNA after 72 hrs by RT-PCR; type: functional, organism-based, Hepacivirus hominis; details: genotype 1b con1, Huh-7, 72 h
Outline: (§1)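 Cells were then PBS-washed and total RNA extracted. HCV RNA and GAPDH mRNA were quantified by TaqMan RT-PCR against standard curves, and HCV was normalized to GAPDH at each concentration. Percent inhibition was computed versus DMSO-treated wells, giving EC50. Reactions were also run without reverse transcriptase.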

Hepatitis C virus [2] = experiment: Antiviral activity against HCV 1b con1 in dual-reporter HCV replicon Huh7 cells by measuring hRLuc reporter activity after 72 hrs; type: functional, organism-based, Hepacivirus hominis; details: genotype 1b con1, Huh-7, 72 h
Outline: (§2)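 Replicon cells seeded at 2 x 10^4/well in DMEM without selection antibiotics. Eight threefold serial compound dilutions added, final 320 to 0.1 µM (IFN 10 to 0.003 IU/ml). After 3 days at 37°C, medium removed and hRLuc activity read with a dual-luciferase reporter kit. Percent inhibition was taken relative to compound-free control and EC50 derived.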

[3] = Selectivity index, CC50 for dual-reporter HCV replicon Huh7 cells to EC50 against HCV 1 in dual-reporter HCV replicon Huh7 cells; type: functional, Huh-7
Outline: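 Dual-reporter replicon cells: hRLuc from the replicon, FLuc in the nucleus. Seeded at 2 x 10^4/well without selection antibiotics, then eight threefold compound dilutions (final 320 to 0.1 µM). After 3 days, XTT/PMS for 4 h read at 450/650 nm, then FLuc and hRLuc luminescence. Percent inhibition calculated from the luciferase and XTT signals. Index = CC50/EC50.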

Hepatitis C virus [4] = experiment: Antiviral activity against HCV 1b con1 in dicistronic reporter selectable HCV replicon Huh7 cells assessed as inhibition of HCV RNA after 72 hrs by RT-PCR; type: functional, organism-based, Hepacivirus hominis; details: genotype 1b con1, Huh-7, 72 h; outline: as §1
[5] = Cytotoxicity against dual-reporter HCV replicon Huh7 cells by measuring FLuc reporter activity after 72 hrs; type: cell-based, Huh-7; details: human
Outline: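 DDR cells carry a nuclear FLuc reporter. They were seeded at 2 x 10^4/well without selection antibiotics and given eight threefold compound dilutions, final 320 to 0.1 µM. After 3 days, medium was removed and FLuc read with a dual-luciferase kit. Percent inhibition was calculated versus compound-free control.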

[6] = Cytotoxicity against dual-reporter HCV replicon Huh7 cells by measuring XTT end points after 72 hrs; type: cell-based, Huh-7; details: human
Outline: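 Cells were seeded at 2 x 10^4/well without selection antibiotics and exposed to eight threefold dilutions, final 320 to 0.1 µM, for 3 days. XTT (final 200 µg/ml) and phenazine methosulfate (final 1 mM) were then added. After 4 h, formazan was read at 450 nm against a 650 nm reference, and percent inhibition calculated versus control.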

[7] = molecular target: RNA-directed RNA polymerase (Hepacivirus hominis, UniProt O39930); experiment: Inhibition of recombinant HCV 1b BK NS5B polymerase by primer/template-directed transcription assay; set-up: species or system Hepatitis C virus subtype 1b
Outline: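 Recombinant genotype 1b (strain BK) NS5B with biotin-dG12 primer (5 pmol) and poly(rC)300 template (0.5 pmol). Enzyme-started, 30 min at 30°C, EDTA stop, DEAE filter capture, scintillation counting. Final DMSO 1%. IC50 fitted from triplicate cpm.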

Hepatitis C virus [8] = experiment: Antiviral activity against HCV 1b con1 in HCV 1b in dicistronic reporter selectable HCV replicon Huh7 cells by measuring hRLuc reporter activity after 72 hrs; type: functional, organism-based, Hepacivirus hominis; details: genotype 1b con1, Huh-7, 72 h; outline: as §2

Sequence of RNA-directed RNA polymerase (O39930 whole entry): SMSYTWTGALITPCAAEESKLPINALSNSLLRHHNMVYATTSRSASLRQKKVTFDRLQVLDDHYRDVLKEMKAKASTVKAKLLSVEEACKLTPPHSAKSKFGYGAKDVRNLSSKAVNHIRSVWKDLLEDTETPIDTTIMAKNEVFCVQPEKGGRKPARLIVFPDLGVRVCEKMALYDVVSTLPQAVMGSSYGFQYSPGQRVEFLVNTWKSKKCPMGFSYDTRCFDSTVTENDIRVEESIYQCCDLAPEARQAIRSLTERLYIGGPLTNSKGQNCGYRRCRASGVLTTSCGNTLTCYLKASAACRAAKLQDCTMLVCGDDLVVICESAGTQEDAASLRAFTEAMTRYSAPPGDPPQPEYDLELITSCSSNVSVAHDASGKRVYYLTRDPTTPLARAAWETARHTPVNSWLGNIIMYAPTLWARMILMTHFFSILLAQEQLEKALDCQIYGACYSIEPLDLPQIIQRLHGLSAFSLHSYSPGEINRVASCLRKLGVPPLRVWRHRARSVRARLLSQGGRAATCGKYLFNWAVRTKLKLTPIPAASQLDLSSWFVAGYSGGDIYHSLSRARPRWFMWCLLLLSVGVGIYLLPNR

SMILES | EC50 (Hepatitis C virus [1]) [µM] | EC50 (Hepatitis C virus [2]) [µM] | Selectivity index [3] | EC50 (Hepatitis C virus [4]) [µM] | CC50 at 72 h [5] [µM] | CC50 at 72 h [6] [µM] | IC50 [7] [µM] | EC50 (Hepatitis C virus [8]) [µM]
COc1cc(OC)c(CCC2(C3CCCC3)CC(O)=C(Sc3nc4nc(C)cc(C)n4n3)C(=O)O2)cc1Cl (stereo unspecified) | 3.2 | 1.7 | >188.2 | 2.4 | > 320 | > 320 | 0.014 | 3.3
Cc1cc(SC2=C(O)OC(CCc3ccc(O)cc3)(C3CCCC3)CC2=O)c(C(C)(C)C)cc1N (stereo unspecified) |  | 115 | 0.9 |  | 116 | 242 |  | 
OC[C@H]1O[C@@H](n2cnc3cc(Cl)c(Cl)cc32)[C@H](O)[C@@H]1O [DICHLORORIBOBENZIMIDAZOLE] |  | 34.1 | 0.7 |  | 60.7 | 40.4 |  | 
